The values below come from ChEMBL document CHEMBL4007487, “Discovery of Novel Pyridone-Conjugated Monosulfactams as Potent and Broad-Spectrum Antibiotics for Multidrug-Resistant Gram-Negative Infections” (J Med Chem, 2017).

In brackets after ≈: the same amount, converted by molar mass.

One data set concerns Pseudomonas aeruginosa. In words: Antibacterial activity against extended spectrum beta-lactamase IMP-4 producing multidrug resistant Pseudomonas aeruginosa clinical isolates after 18 hrs by broth microdilution method. It counts as functional. A general note: Dilution methods test growth across graded concentrations, often in twofold steps.
In the next data set the test system is Plasma. Briefly: Fraction unbound in human plasma at 10 uM after 4 hrs by LC-MS/MS based rapid equilibrium dialysis method. It counts as ADME, cell-free. Put shortly:
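Human plasma spiked at 10 μM was dialysed against buffer in a rapid equilibrium dialysis device for 4 h at 37 °C under 5% CO2 (n = 4). Both sides were quantified by LC–MS/MS. Fraction unbound was taken as the buffer concentration divided by the total plasma-side concentration.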
A general note: In equilibrium dialysis only unbound substance equilibrates across the membrane.

Data set [1] is described as follows: Drug degradation in human plasma at 10 uM after 4 hrs by LC-MS/MS analysis. The data set is classed as ADME, cell-free. As to conditions: read-out: Drug degradation. The gist of the method: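 Human plasma containing compound (10 μM, n = 4) was incubated for 4 h at 37 °C under 5% CO2. Concentrations at T0 and at 4 h were measured by LC–MS/MS, and degradation was expressed as a percentage relative to the T0 average.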

The subject of a further data set is Klebsiella pneumoniae. Briefly: Antibacterial activity against extended spectrum beta-lactamase KPC-2 producing multidrug resistant Klebsiella pneumoniae clinical isolates after 18 hrs by broth microdilution method. The data set is classed as functional.
In the next data set the test system is Acinetobacter baumannii. Briefly: Antibacterial activity against extended spectrum beta-lactamase OXA-23 producing multidrug resistant Acinetobacter baumannii clinical isolates after 18 hrs by broth microdilution method. It counts as functional.
A further data set relates to Escherichia coli. In words: Antibacterial activity against extended spectrum beta-lactamases producing Escherichia coli clinical isolates after 18 hrs by broth microdilution method. It counts as functional.
Setting [2] is: Klebsiella pneumoniae, 18 h, read-out: MIC.

On to `CC(C)[C@H](O/N=C(\C(=O)N[C@@H]1C(=O)N(OS(=O)(=O)O)C1(C)C)c1nsc(N)n1)c1cc(=O)c(O)cn1O`, for which the MIC (usually the least concentration at which growth counts as inhibited) lay within 1 to 2 µg/mL (≈ 1.78 to 3.56 µM) against Pseudomonas aeruginosa, 1 to 4 µg/mL (≈ 1.78 to 7.12 µM) in the data set on Klebsiella pneumoniae (setting [2]), 1 to 4 µg/mL (≈ 1.78 to 7.12 µM) with Acinetobacter baumannii and 0.5 to 2 µg/mL (≈ 0.89 to 3.56 µM) in the data set on Escherichia coli. This molecule came in with a Fu in the data set with Plasma of 27%. The metabolised at 4 h, 10 µM in data set [1] came out at 16%.
Consider `CC1(C)[C@H](NC(=O)/C(=N\OC(c2nccs2)c2cc(=O)c(O)cn2O)c2csc(N)n2)C(=O)N1OS(=O)(=O)O` (stereo partly drawn), for which the MIC in the data set on Pseudomonas aeruginosa was 1 to 2 µg/mL (≈ 1.66 to 3.32 µM); in the data set with Acinetobacter baumannii, 0.5 to 2 µg/mL (≈ 0.831 to 3.32 µM).
As for `CC1(C)[C@H](NC(=O)/C(=N\OC(c2ccccc2)c2cc(=O)c(O)cn2O)c2csc(N)n2)C(=O)N1OS(=O)(=O)O` (stereo partly drawn), the minimal inhibitory concentration (MIC) against Pseudomonas aeruginosa and with Acinetobacter baumannii was 0.5 to 2 µg/mL (≈ 0.841 to 3.36 µM) each time.
As for `CC(C)[C@@H](O/N=C(\C(=O)N[C@@H]1C(=O)N(OS(=O)(=O)O)C1(C)C)c1nc(N)sc1Cl)c1cc(=O)c(O)cn1O`, the minimal inhibitory concentration (MIC) against Pseudomonas aeruginosa is 0.5 to 4 µg/mL (≈ 0.84 to 6.72 µM); with Klebsiella pneumoniae (setting [2]), 0.5 to 2 µg/mL (≈ 0.84 to 3.36 µM); in the data set on Acinetobacter baumannii it was 0.25 to 64 µg/mL (≈ 0.42 to 108 µM); with Escherichia coli, 0.125 to 1 µg/mL (≈ 0.21 to 1.68 µM).
With `COCC(O/N=C(\C(=O)N[C@@H]1C(=O)N(OS(=O)(=O)O)C1(C)C)c1csc(N)n1)c1cc(=O)c(O)cn1O` (stereo partly drawn), the MIC against Pseudomonas aeruginosa lay in the range of 1 to 4 µg/mL (≈ 1.78 to 7.11 µM); in the data set with Klebsiella pneumoniae (setting [2]) it was 0.06 to 2 µg/mL (≈ 0.107 to 3.56 µM); against Acinetobacter baumannii, 0.125 to 1 µg/mL (≈ 0.222 to 1.78 µM). Further, the Fu in the data set with Plasma came out at 67%. Also, the metabolised at 4 h, 10 µM in data set [1] came out at 57%.
Take `CCC(O/N=C(\C(=O)N[C@@H]1C(=O)N(OS(=O)(=O)O)C1(C)C)c1csc(N)n1)c1cc(=O)c(O)cn1O` (stereo partly drawn): the minimum inhibitory concentration (MIC) in the data set on Pseudomonas aeruginosa is 0.125 to 4 µg/mL (≈ 0.229 to 7.32 µM); against Klebsiella pneumoniae it was above 0.03 to 64 µg/mL; in the data set on Acinetobacter baumannii, 0.25 to 2 µg/mL (≈ 0.457 to 3.66 µM); against Escherichia coli, 0.25 to 2 µg/mL (≈ 0.457 to 3.66 µM). In addition, the Fu in the data set with Plasma is 35%. The metabolised at 4 h, 10 µM in data set [1] is 27%.
For `CC(C)[C@@H](O/N=C(\C(=O)N[C@@H]1C(=O)N(OS(=O)(=O)O)C1(C)C)c1csc(N)n1)c1cc(=O)c(O)cn1O`, the MIC in the data set on Pseudomonas aeruginosa was in the range of 1 to 4 µg/mL (≈ 1.78 to 7.14 µM); in the data set with Klebsiella pneumoniae (setting [2]), 0.06 to 0.5 µg/mL (≈ 0.107 to 0.892 µM); against Acinetobacter baumannii, 0.25 to 64 µg/mL (≈ 0.446 to 114 µM); in the data set with Escherichia coli, 0.06 to 2 µg/mL (≈ 0.107 to 3.57 µM).
Regarding `CSC[C@@H](O/N=C(\C(=O)N[C@@H]1C(=O)N(OS(=O)(=O)O)C1(C)C)c1csc(N)n1)c1cc(=O)c(O)cn1O`, the MIC with Pseudomonas aeruginosa was in the range of 1 to 8 µg/mL (≈ 1.73 to 13.8 µM); in the data set with Klebsiella pneumoniae (setting [2]) it was 0.125 to 0.5 µg/mL (≈ 0.216 to 0.864 µM); against Acinetobacter baumannii, 0.5 to 2 µg/mL (≈ 0.864 to 3.46 µM).
Turning to `CNC(=O)C(O/N=C(\C(=O)N[C@@H]1C(=O)N(OS(=O)(=O)O)C1(C)C)c1csc(N)n1)c1cc(=O)c(O)cn1O` (stereo partly drawn), the MIC against Pseudomonas aeruginosa is 4 µg/mL (≈ 6.95 µM); in the data set on Klebsiella pneumoniae (setting [2]), 0.25 to 2 µg/mL (≈ 0.434 to 3.48 µM); with Acinetobacter baumannii, 0.25 to 1 µg/mL (≈ 0.434 to 1.74 µM); in the data set with Escherichia coli, 0.06 to 4 µg/mL (≈ 0.104 to 6.95 µM). In the data set with Plasma, this molecule came in with a Fu of 69%. Further, the metabolised at 4 h, 10 µM in data set [1] came to 36%.
`CC(O/N=C(\C(=O)N[C@@H]1C(=O)N(OS(=O)(=O)O)C1(C)C)c1nc(N)sc1Cl)c1cc(=O)c(O)cn1O` (stereo partly drawn): the results for the MIC against Pseudomonas aeruginosa, in the data set on Klebsiella pneumoniae (setting [2]) and against Acinetobacter baumannii were 0.5 to 4 µg/mL (≈ 0.882 to 7.06 µM), 0.06 to 1 µg/mL (≈ 0.106 to 1.76 µM) and 0.25 to 2 µg/mL (≈ 0.441 to 3.53 µM), respectively. In addition, the Fu in the data set on Plasma stood at 20%. Besides, in data set [1], the metabolised at 4 h, 10 µM stood at 20%.
As for `CC1(C)[C@H](NC(=O)/C(=N\OC(c2cc(=O)c(O)cn2O)C2CC2)c2csc(N)n2)C(=O)N1OS(=O)(=O)O` (stereo partly drawn), the minimal inhibitory concentration (MIC) in the data set on Pseudomonas aeruginosa fell in the range of 0.25 to 4 µg/mL (≈ 0.448 to 7.16 µM); against Klebsiella pneumoniae, 0.06 to 64 µg/mL; with Acinetobacter baumannii, 0.5 to 2 µg/mL (≈ 0.895 to 3.58 µM); in the data set with Escherichia coli, 0.06 to 4 µg/mL (≈ 0.107 to 7.16 µM). This molecule came in with a Fu in the data set on Plasma of 39%. For the same molecule, the metabolised at 4 h, 10 µM in data set [1] stood at 24%.
On to `CC1(C)[C@H](NC(=O)/C(=N\OCc2ccn(O)c(=O)c2)c2csc(N)n2)C(=O)N1OS(=O)(=O)O`, for which the minimal inhibitory concentration (MIC) in the data set with Pseudomonas aeruginosa was 64 µg/mL (≈ 127 µM); with Klebsiella pneumoniae (setting [2]) it was 4 to 64 µg/mL (≈ 7.96 to 127 µM); against Acinetobacter baumannii, 4 to 64 µg/mL (≈ 7.96 to 127 µM); in the data set with Escherichia coli, 0.25 to 4 µg/mL (≈ 0.498 to 7.96 µM).
On to `CC1(C)[C@H](NC(=O)/C(=N\OC(C(=O)O)c2cc(=O)c(O)cn2O)c2csc(N)n2)C(=O)N1OS(=O)(=O)O` (stereo partly drawn), for which the MIC in the data set with Pseudomonas aeruginosa is 1 to 4 µg/mL (≈ 1.78 to 7.11 µM); in the data set on Klebsiella pneumoniae (setting [2]) it was 0.25 to 1 µg/mL (≈ 0.444 to 1.78 µM); against Acinetobacter baumannii, 0.5 µg/mL (≈ 0.889 µM); in the data set with Escherichia coli, 0.125 to 4 µg/mL (≈ 0.222 to 7.11 µM).
Consider `CC(C)[C@H](O/N=C(\C(=O)N[C@@H]1C(=O)N(OS(=O)(=O)O)C1(C)C)c1nc(N)sc1Cl)c1cc(=O)c(O)cn1O`, for which the MIC was in the range of 0.06 to 1 µg/mL (≈ 0.101 to 1.68 µM) against Pseudomonas aeruginosa, 0.25 to 0.5 µg/mL (≈ 0.42 to 0.84 µM) in the data set with Klebsiella pneumoniae (setting [2]), 0.5 to 1 µg/mL (≈ 0.84 to 1.68 µM) in the data set on Acinetobacter baumannii and 0.06 to 1 µg/mL (≈ 0.101 to 1.68 µM) against Escherichia coli. The Fu with Plasma stood at 23%. Further, in data set [1], the metabolised at 4 h, 10 µM amounted to 33%.
